# Bioassay records as filed in PubChem.
# The sample as a whole holds a higher share of hits than the screen did.
# T cruzi repl = blocks replication of Trypanosoma cruzi. T. cruzi beta-gal in NIH3T3, luminescence, 90 h. 300,000 compounds, 1.4% hits. inhibition, % (no concentration beside the values);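 active means mean inhibition across valid replicates above about 55%, limit read from the data; inconclusive means mean below that limit but half or more replicates reach it; inactive means mean below it, under half of replicates reach it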;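 further: signal also drops with host cell toxicity which is not excluded here; 0% = plate median of DMSO wells and 100% = zero luminescence signal; higher percent means less beta-gal luminescence so fewer parasites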
#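 Assay system: NIH/3T3 host cells with β-galactosidase reporter T. cruzi; input: 5,000 host fibroblasts per well; compound: single 50 nL compound addition per well in DMSO; timing: ≥90 h infection period, 3 h prior cell attachment; measured by: GalScreen β-gal luminescence, detergent lysis, 60 min; evaluation: percent inhibition of parasite-derived β-gal signal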
# L major viab = Leishmania major promastigote growth inhibition; 200,000 compounds, 9% hits; Leishmania major promastigotes, resazurin fluorescence viability; inhibition, % at 10 µM; in the data active means inhibition above about 50%;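 further: promastigotes grown with compound for 44 hours at 28 °C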
# HSF1 inh = HSF1 inhibition | NIH3T3-HGL HSE-luciferase, MG132-induced, luminescence 8 h; active compounds read low | AID 2098 | 300,000 compounds, 0.77% hits | activity change, negative = inhibition, % at 7.5 µM (by protocol);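 active means more than half of replicate wells show activity change below -50%, luminescence cut by over half; inconclusive means some wells, but at most half, below -50%; inactive means no replicate well below -50%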;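 further: luciferase reports HSF-1 transcriptional activity via heat shock element; 0% = median of DMSO wells and -100% = zero luminescence signal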
# HSF1 activator = increases HSF-1 driven luciferase reporter signal; NIH3T3-HGL HSF-1 luciferase reporter, MG132, 8 h; 100% = twice DMSO control signal; activation, % at 9 µM; 300,000 compounds, 1.7% hits;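 active means mean replicate activation of at least 50% with a set share of replicates each reaching 50%; inconclusive means only one of those two conditions met; inactive means mean below 50% and too few replicates reaching it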;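 further: 0% = median of the neutral control wells and 100% = twice that signal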
# Hsp70 activator = Hsp70 transcriptional activation, primary screen | HeLa Hsp70 promoter luciferase reporter, luminescence; scaled: vehicle 0, proteasome-inhibitor control 100% | activation, % at 10 µM | 200,000 compounds, 0.04% hits;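 active means activation above the mean across all tested compounds plus 3 SD, cutoff set per campaign, cut at about 5.5% in these data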;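 further: 100% = MG132 at 30 µM as the positive control and 0% = DMSO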
# Numbers without * were called inactive; ? = inconclusive; . = not tested or not shown.
SMILES,T cruzi repl,L major viab,HSF1 inh,HSF1 activator,Hsp70 activator
Cc1ccc(-c2nnc(Nc3ccc4c(c3)OCO4)c3ccccc23)cc1S(=O)(=O)NCCO,18.5,76.8*,-5.4,9.4,-0.1
CN(C)CCCN(C(=O)COc1ccccc1)c1nc2ccc(F)cc2s1,47.4,-1.0,.,.,0.2
O=C(c1ccc(Cl)cc1Cl)C1(n2cncn2)Oc2ccccc2C1O (configuration not stated),54.9*,27.5,9.8,16.3,-0.1
Cn1c(CCCOc2ccc(Cl)cc2Cl)nnc1SCC(=O)Nc1cccc(F)c1,-9.3,1.3,36.7,53.9*,-0.3
COc1cccc(OCCOCCNCCO)c1,2.7,8.8,-0.2,3.2,-0.2
O=C(Nc1ccc(Cl)cc1)N1CCSC1=NCc1ccccc1,12.9,.,2.3,11.4,.
CC(=O)NC(c1ccc(Cl)cc1)c1c(O)ccc2ccc(O)cc12 (configuration not stated),10.1,44.1,14.3,26.5,-0.2
Cc1cccc(OCCN2CSC(=S)N(C)C2)c1,10.8,99.6*,16.6,23.6,-0.2
COC(=O)c1cc2c(C(F)(F)F)nn(C)c2s1,-2.4,.,-7.5,10.6,.
Cn1ccnc1SCC(=O)Nc1cc(S(=O)(=O)N2CCOCC2)ccc1Cl,0.5,61.7*,-9.8,-6.0,-0.1
COc1ccccc1N1CCN(C2CCN(C3CCC(c4ccccc4)CC3)CC2)CC1 (configuration not stated),39.8,98.9*,-6.6,-1.2,-0.2
COc1ccc(/C=N/NC(=O)c2ccc(N(C)S(=O)(=O)c3ccccc3)cc2)c(OC)c1,-17.4,7.3,9.1,57.6*,-0.2
O=C(CN1c2ccccc2Sc2ccccc21)N/N=C/c1ccc(Cl)cc1Cl,49.3,.,-1.5,9.5,.
Cc1cc(OC(=O)c2cc(Cl)ccc2Cl)c([N+](=O)[O-])c(=O)[nH]1,-9.1,.,-3.6,3.7,.
COc1ccc(NC(=O)Nc2ccc(Cc3ccncc3)cc2)cc1OC,-22.1,96.5*,-5.4,4.1,-0.2
O=C(Nc1nc2cc3c(cc2s1)OCO3)C1CCCCC1,0.6,.,20.4,48.1,.
CCOC(=O)c1[nH]c2c(c1-c1ccccc1)C(=O)CC(c1ccc(OCC)cc1)C2 (configuration not stated),-1.7,1.0,7.5,21.3,-0.1
Cc1ccccc1OCCCN1CCOCC1,4.5,.,9.4,12.8,.
CC1CC(C)CN(S(=O)(=O)c2ccc(Cl)cc2)C1 (configuration not stated),9.6,.,1.9,-26.0,.
COc1cc2c(C#N)c(N3CCc4ccccc4C3)nc(N)c2c(N)n1,29.9,53.9*,8.2,14.3,-0.1
Cc1ccc(CN2CCN(CCCc3ccccc3)CC2CCO)cc1 (configuration not stated),17.3,86.7*,-9.8,-7.3,0.4
CCOC(=O)c1c(N)n(-c2ccc(N)cc2)c2nc3ccccc3nc12,-2.5,1.0,-1.9,-14.4,-0.5
CCC(=O)c1ccccc1OCCN1CCN(Cc2ccccc2)CC1,21.9,39.7,0.2,3.5,-0.3
CCOP(=O)(OCC)c1nc(-c2ccc(C)cc2)oc1NCc1ccccc1,12.9,78.8*,0.3,9.8,-0.2
COc1cccc(CC2(CO)CCCN(Cc3sc(N4CCCC4)nc3Cl)C2)c1 (configuration not stated),55.1*,8.2,-8.5,-14.3,-0.1
O=C(NN=C1C2CC3CC(C2)CC1C3)c1ccncc1,0.9,-4.2,4.9,-6.0,-0.2
COc1ccc(N(CCC#N)C(=O)/C(C#N)=C/c2cccs2)cc1,-0.6,1.3,5.4,5.5,-0.2
O=C(Cc1ccccc1)N/N=C/c1cc(Br)cc(Cl)c1O,54.0,82.4*,5.0,-2.6,0.2
Cc1ccc(C)c(N(C)C(=O)c2cc3c(=O)[nH]c4ccc(C)cc4c3s2)c1,51.7,.,9.7,-1.4,.
